# aDG glyco act: alpha-DG glycosylation activation. Pro5-aDG cells, alpha-DG glycosylation AlphaScreen (IIH6); 0% Pro5, 100% B10-LARGE cell signal. activation, % at 10 µM. actives 0.22% (n = 360,000). AID 624168;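 active = activation of at least 8% versus controls, or a plate z-score of at least 8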;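 also: Pro5 are CHO cells carrying HIG-tagged alpha-DG that lacks glycosylation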
# GASC-1 inh: inhibitors of human GASC-1 (JMJD2C) demethylase; Q9H3R0; GST-JMJD2C(1-420) H3K9me3 demethylation, DELFIA europium; inhibition, % at 2.35 µM; actives 0.069% (n = 330,000); AID 2099;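 active = more than half of a compound's replicate wells show inhibition beyond 50%, single wells judged on their own value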;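 also: signal counts dimethyl H3K9 product captured on neutravidin plate; 0% = median of DMSO wells and 100% = 0.3 times that DMSO median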
# GC-A act: GC-A (human) enzyme activation; P16066; HEK293 GC-A cells, cGMP TR-FRET, EC30 ANP; 0% at EC30 ANP, 100% saturating ANP; activation, % at 10 µM; actives 0.14% (n = 370,000); AID 1671463; in the data active = activation above about 40%
# Hep lipid drop: hepatic lipid droplet formation modulation; AML12 mouse hepatocytes, oleate lipid droplets, BODIPY imaging; inhibition, % at 6.5 µM; actives 0.4% (n = 240,000); AID 1656;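 active = lipid droplet intensity inhibited by at least 50%, with more than 500 cells counted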
#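 Assay system: AML12 hepatocytes (mouse) / Also added: 100 µM oleic acid challenge / Times: overnight treatment with compound plus oleate / Detection: high-content imaging of BODIPY-stained droplets and DAPI nuclei / Evaluation: % inhibition of lipid droplet signal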
# GRIN3A LBD mod: NR3A (human) ligand-binding domain modulation. NR3A LBD differential scanning fluorimetry, Tm shift; 0% = protein alone, 100% = glycine-bound protein. actives 2.5% (n = 340,000). Tm shift relative to glycine control, % at 25 µM;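 active = melting temperature shift of at least 10% of the positive control shift, at one fixed dose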
# GC-B act: GC-B (human) receptor activation | activation, % at 10 µM | actives 0.11% (n = 370,000) | HEK293-GC-B cells, CNP EC30, cGMP TR-FRET; 0% at EC30 CNP, 100% saturating CNP | P20594;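 active = activation at 10 µM reaching about 35% in either raw or pattern-adjusted values, limit read from the data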
# Target sequence (P20594 whole entry, looked up): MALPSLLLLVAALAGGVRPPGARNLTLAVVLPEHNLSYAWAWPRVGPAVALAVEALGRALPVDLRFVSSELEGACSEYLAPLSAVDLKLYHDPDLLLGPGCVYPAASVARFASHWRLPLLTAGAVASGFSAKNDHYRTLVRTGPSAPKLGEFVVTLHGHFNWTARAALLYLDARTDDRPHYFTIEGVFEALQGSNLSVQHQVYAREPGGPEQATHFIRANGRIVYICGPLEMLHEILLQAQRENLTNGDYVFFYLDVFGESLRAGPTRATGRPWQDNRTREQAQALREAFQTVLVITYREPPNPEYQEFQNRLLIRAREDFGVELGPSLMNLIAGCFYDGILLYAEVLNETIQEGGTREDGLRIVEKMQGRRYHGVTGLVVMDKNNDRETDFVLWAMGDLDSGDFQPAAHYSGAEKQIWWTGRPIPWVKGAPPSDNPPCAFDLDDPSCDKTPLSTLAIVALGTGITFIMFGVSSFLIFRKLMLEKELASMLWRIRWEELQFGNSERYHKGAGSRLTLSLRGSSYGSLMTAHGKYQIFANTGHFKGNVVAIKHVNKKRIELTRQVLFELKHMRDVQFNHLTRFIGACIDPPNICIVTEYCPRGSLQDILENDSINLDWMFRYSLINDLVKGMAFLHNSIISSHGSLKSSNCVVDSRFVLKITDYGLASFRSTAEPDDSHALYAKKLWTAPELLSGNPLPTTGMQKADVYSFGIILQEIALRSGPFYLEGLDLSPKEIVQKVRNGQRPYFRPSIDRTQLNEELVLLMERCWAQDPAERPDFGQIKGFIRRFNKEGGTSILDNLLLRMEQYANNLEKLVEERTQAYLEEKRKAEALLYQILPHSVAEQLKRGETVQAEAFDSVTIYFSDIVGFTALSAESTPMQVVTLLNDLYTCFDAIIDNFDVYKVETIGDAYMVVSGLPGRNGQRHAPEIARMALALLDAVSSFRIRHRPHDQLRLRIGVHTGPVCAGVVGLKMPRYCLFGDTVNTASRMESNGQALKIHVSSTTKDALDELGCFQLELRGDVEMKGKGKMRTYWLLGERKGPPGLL
# The depositor's hits bear a star; x = no result given. Sampled rows, rich in hits. Any-hit rate of the full collection: about 3%.
SMILES,aDG glyco act,GASC-1 inh,GC-A act,Hep lipid drop,GRIN3A LBD mod,GC-B act
COc1cc(/C=C2/C(=O)N(c3ccc(Br)cc3)N=C2C)cc([N+](=O)[O-])c1O,x,-1,x,4,x,x
CN(c1ccc(C(=O)Nc2ccccc2C(=O)N2CCCC2)cc1)S(C)(=O)=O,-1,-9,3,20,15*,2
Nc1cc(=O)[nH]c(SCC(=O)Nc2ccc([N+](=O)[O-])cc2)n1,0,86,0,3,-1,3
COc1cc(/C=N/NC(=O)c2cccs2)ccc1O,0,-28,6,-5,0,0
O=C(COCc1ccccc1)N1CC[C@H]2[C@H](CCCN2Cc2cc(F)cc(F)c2)C1,x,x,5,x,x,-2
CCOC(=O)c1sc(Nc2nc3ccc(OC)cc3s2)cc1C,0,-10,-3,16,16*,-8
COc1ccc(NC(=O)c2cc(-c3ccccc3Cl)on2)cc1,0,-4,11,-2,37*,-3
CCOc1ccc(NC(=O)CC2C(=O)N(C)C(=S)N2Cc2ccco2)cc1 (stereo not drawn),0,-7,-3,-8,17*,0
Cc1ccc2c(c1)C1CS(=O)(=O)N(CCc3ccccc3)C(=O)N1C2 (stereo not drawn),x,x,-1,x,x,-5
O=C(NCCOc1ccccc1)c1ncn[nH]1,0,5,1,5,10*,3
O=C(Nc1cccc(C(F)(F)F)c1)c1ccccc1NC(=O)C1CCCCC1,0,-2,-4,31,10*,-4
C#CCOCCOCCOCCNc1nc(N2CCN(C(=O)CCCCCCCCCCNC(=O)[C@H]([C@@H](C)CC)n3cc(CCCCCN)nn3)CC2)nc(N2CCN(C(=O)CCCCCCCCCCNC(=O)[C@H](CO)n3cc(CCCCCN)nn3)CC2)n1,0,-13,x,x,28*,x
O=C(Nc1cc([N+](=O)[O-])ccc1O)c1cccc([N+](=O)[O-])c1,0,-5,-6,0,-4,-4
CCCCOCCCNC(=O)C[C@H]1C[C@@]2(C(=O)OC)C(=C[C@H](C(C)(C)C)O[C@@H]2C)N(Cc2ccco2)C1=O,x,x,-16,x,x,-12
COc1cc(NC(=O)c2cc3ccccc3cc2OC)ccc1NC(=O)c1cccs1,-1,154,-2,1,21*,-1
COC(=O)c1cc(CNC(=O)c2sccc2-c2ccccc2)ccc1OC,1,4,3,-1,0,1
COc1ccc(OC)c(CN2C(=O)CCCCC2(C)c2nnnn2C2CCCC2)c1 (stereo not drawn),x,x,3,x,x,2
Cc1ccc(NC(=O)c2ccc(NS(=O)(=O)c3cccc4cccnc34)cc2)cc1,0,-2,x,0,28*,x
O=c1c2ccc(Cl)cc2nc2n1CC/C2=C\c1cccc(O)c1,0,1,3,x,23*,-4
Oc1ccc(C2=NN(c3ccccc3)C(c3ccc(F)cc3)C2)cc1 (stereo not drawn),0,1,-12,-15,21*,-14
Clc1ccc(Nc2nc(-c3ccncc3)cs2)cc1,4,12,-7,x,10*,-7
CNc1snc(C)c1C(=O)OCC(=O)Nc1ccc(C)cc1F,2,x,0,x,7,2
C#CCOCCOCCOCCNc1nc(N2CCOCC2)nc(N2CCN(C(=O)CCCCCCCCCCNC(=O)[C@@H]([C@H](C)CC)n3cc(CCCCCN)nn3)CC2)n1,0,-11,5,x,2,1
COc1ccc(C#CCN(C)/C(N)=N/C(=O)OCc2ccccc2)cc1,x,x,-1,x,x,7
CC(=O)Nc1ccc(S(=O)(=O)N(Cc2ccco2)Cc2cc3ccccc3[nH]c2=O)cc1,0,13,3,-4,0,1
SMILES,aDG glyco act,GASC-1 inh,GC-A act,Hep lipid drop,GRIN3A LBD mod,GC-B act
COc1cc(OC)cc(C(=O)Nc2nnc(NC(=S)Nc3ccccc3)s2)c1,1,29,x,-32,26*,x
C#CCN1CC(COc2ccccc2)Oc2cccc(Oc3ccc(C(C)C)cc3)c2S1(=O)=O (stereo not drawn),x,x,2,x,x,-4
COC(=O)c1nn(-c2ccccc2)c(Cl)c1/C=N/OCc1ccc(Cl)cc1Cl,0,-2,6,x,12*,-12
COC(=O)c1ccc(Oc2nc(Nc3ccccc3)nc(N(C)C)n2)cc1,1,-9,-5,4,2,0
CS(=O)(=O)N1C[C@]2(c3ccccc3)CC1Cc1ccccc12,x,x,-11,x,x,-8
Cc1ccc(NC(=O)CSc2nc(N)c3c4c(sc3n2)CSC(C)(C)C4)cc1,0,6,-2,1,24*,-1
N#Cc1c(NC(=O)CN2C(=O)c3ccccc3C2=O)oc(-c2ccccc2)c1-c1ccccc1,0,1,-6,x,17*,-2
O=S(=O)(NCCCCNS(=O)(=O)c1c(F)cccc1F)c1ccc2c(c1)OCCO2,0,2,3,x,15*,9
C=CCN1C(=O)[C@@H](CC(=O)NCc2cccc(C(F)(F)F)c2)[C@]2(C(=O)OCC)CCCCC/C=C/12,x,x,3,x,x,-10
O=C(c1cccc(S(=O)(=O)N2CCN(c3ccccc3)CC2)c1)N1CCN(c2ccccc2O)CC1,0,14,-5,x,10*,-2
Oc1ccc(C[C@H]2CNC(=S)N2CCc2cc(C(F)(F)F)cc(C(F)(F)F)c2)cc1,0,-3,-3,-5,31*,-3
Oc1ccc(-c2cnc3ccccc3n2)cc1,0,9,-2,x,37*,-8
COCCNC(=S)N/N=C(\C)c1cccc(C(F)(F)F)c1,0,-2,-1,-18,52*,-5
CCOc1cc(S(=O)(=O)Nc2ccc(Cl)cn2)ccc1Cl,0,20,1,-3,-7,2
O=c1[nH]c2cc(O)ccc2c2ccccc12,0,x,4,x,x,1
C#CCOCCOCCOCCNc1nc(N2CCN(C(=O)CCCCCCCCCCNC(=O)Cn3cc(C[C@@H](C)O)nn3)CC2)nc(N2CCN(C(=O)CCCCCCCCCCNC(=O)[C@H](CCCN=C(N)N)n3cc(C[C@@H](C)CC)nn3)CC2)n1,0,-10,x,x,10,x
CCOc1cccc(-c2c(C(=O)N/N=C/c3ccc(Br)cc3)nnn2-c2nonc2N)c1,0,1,-10,-5,17*,-7
CC(=O)Nc1ccc(S(=O)(=O)Nc2cccc(C(=O)NC(C)(C)C)c2)cc1,0,-4,6,x,13*,4
COc1ccc(/C=C/c2nc(-c3ccccc3O)n[nH]2)cc1,0,-12,-4,-6,40*,-8
COc1cccc(Nc2nc(-c3cccs3)nc3ccccc23)c1,1,14,15,-2,21*,18

# Screening data as filed in PubChem BioAssay.
